One block for each compound: values may come before it. Active and inactive are the calls of the source. The rule behind the calls is not given here.
Assays:
Mus musculus [1] = experiment: Antidepressant activity in CD1 mouse assessed as decrease in immobility time at 0.1 mg/kg, sc measured after 15 mins by forced swim test relative to vehicle-treated control; format: functional, organism-based; design: dose 0.1 mg/kg
In short: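 Mouse forced swim test scoring immobility time. The 5-HT1A-R antagonist was given alone at 0.1 mg/kg sc. Groups were compared with vehicle-treated mice, with 7–8 animals per group, and data are shown as means ± SEM.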

Mus musculus [2] = experiment: Antidepressant activity in CD1 mouse assessed as decrease in immobility time at 1.25 mg/kg, sc measured after 15 mins by forced swim test relative to vehicle-treated control; format: functional, organism-based; design: dose 1.25 mg/kg
[3] = target: T1, 5-hydroxytryptamine receptor 1A (Homo sapiens, UniProt P08908); experiment: Displacement of [3H]8-OH-DPAT from human 5HT1A receptor expressed in HeLa cells after 30 mins; format: cell-based
T1 sequence (P08908 whole entry): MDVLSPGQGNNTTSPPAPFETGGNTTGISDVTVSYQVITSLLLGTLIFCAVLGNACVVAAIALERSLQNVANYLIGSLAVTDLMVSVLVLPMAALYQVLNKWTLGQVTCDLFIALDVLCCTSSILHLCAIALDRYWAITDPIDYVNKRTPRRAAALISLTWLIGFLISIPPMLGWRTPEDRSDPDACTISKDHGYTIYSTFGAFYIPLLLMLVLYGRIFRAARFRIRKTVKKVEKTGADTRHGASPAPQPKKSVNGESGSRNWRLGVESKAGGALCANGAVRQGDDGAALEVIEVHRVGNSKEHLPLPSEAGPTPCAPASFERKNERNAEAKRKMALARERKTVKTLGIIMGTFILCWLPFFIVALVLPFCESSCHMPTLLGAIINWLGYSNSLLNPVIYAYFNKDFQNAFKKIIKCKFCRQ
In short: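 pKi is derived from displacement of [3H]-8-OH-DPAT binding at human cloned 5-HT1A receptor. Values are means ± SEMs of 3–6 separate experiments.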

[4] = target: T2, Alpha-2A adrenergic receptor (Homo sapiens, UniProt P08913); experiment: Displacement of [3H]RX821002 from human alpha2A adrenoceptor expressed in CHO cells after 30 mins by scintillation counting; format: cell-based
T2 sequence (P08913 whole entry): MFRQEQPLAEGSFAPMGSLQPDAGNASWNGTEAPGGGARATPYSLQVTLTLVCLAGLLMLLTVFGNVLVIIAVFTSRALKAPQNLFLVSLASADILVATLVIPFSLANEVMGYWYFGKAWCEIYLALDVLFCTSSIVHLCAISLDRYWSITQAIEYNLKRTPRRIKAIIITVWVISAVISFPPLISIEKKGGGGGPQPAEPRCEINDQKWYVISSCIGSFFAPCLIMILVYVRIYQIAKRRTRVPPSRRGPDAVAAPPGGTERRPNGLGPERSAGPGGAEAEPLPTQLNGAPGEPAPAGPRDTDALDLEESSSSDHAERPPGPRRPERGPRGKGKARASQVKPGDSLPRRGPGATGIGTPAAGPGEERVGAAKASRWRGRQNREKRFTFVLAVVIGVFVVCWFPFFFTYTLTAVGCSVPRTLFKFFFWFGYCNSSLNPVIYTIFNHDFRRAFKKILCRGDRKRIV
In short: (§1)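 Binding and functional assays run on CHO cells expressing recombinant human α2-AR subtypes. Functional read-outs are agonist potency (pEC50) with intrinsic activity (ia), or antagonist pKb. Affinity is reported as pKi. Values are means ± SEMs of 3–6 separate experiments.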

[5] = target: T3, Alpha-2B adrenergic receptor (Homo sapiens, UniProt P18089); experiment: Displacement of [3H]RX821002 from human alpha2B adrenoceptor expressed in CHO cells after 30 mins by scintillation counting; format: cell-based; in short: as §1
T3 sequence (P18089 whole entry): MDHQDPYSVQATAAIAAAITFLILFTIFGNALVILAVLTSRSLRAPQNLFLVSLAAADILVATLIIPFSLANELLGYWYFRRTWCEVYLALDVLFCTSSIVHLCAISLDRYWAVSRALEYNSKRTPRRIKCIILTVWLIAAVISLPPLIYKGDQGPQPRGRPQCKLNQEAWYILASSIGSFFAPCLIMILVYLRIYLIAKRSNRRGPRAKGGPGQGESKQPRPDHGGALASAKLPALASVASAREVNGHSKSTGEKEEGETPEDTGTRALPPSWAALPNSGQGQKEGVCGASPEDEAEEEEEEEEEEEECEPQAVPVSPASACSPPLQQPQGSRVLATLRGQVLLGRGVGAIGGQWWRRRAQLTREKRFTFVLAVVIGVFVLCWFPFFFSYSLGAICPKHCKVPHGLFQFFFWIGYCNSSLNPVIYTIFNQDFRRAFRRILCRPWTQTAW

[6] = target: T3, Alpha-2B adrenergic receptor; experiment: Agonist activity at human alpha2B adrenoceptor expressed in CHO cells assessed as extracellular acidification measured after 4 mins by cytosensor microphysiometric analysis
Mus musculus [7] = experiment: Effect on morphine-dependence in CD1 mouse assessed as decrease in naloxone-precipitated jumping at 0.025 mg/kg, ip administered chronically 15 mins prior to each morphine challenge relative to vehicle-treated control; format: functional, organism-based; design: dose 0.025 mg/kg
In short: (§2)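 Acquisition of morphine dependence in mice, tested with repeated ip dosing (racemate 0.05 mg/kg, enantiomers 0.025 mg/kg). Withdrawal was precipitated by naloxone. Scored signs were jumping frequency and somatic signs (rearing, forepaw tremors, teeth chatter). Groups were compared with vehicle and with the morphine group.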

Mus musculus [8] = experiment: Effect on morphine-dependence in CD1 mouse assessed as decrease in naloxone-precipitated jumping at 0.025 mg/kg, ip administered acutely 15 mins prior to naloxone challenge relative to vehicle-treated control; format: functional, organism-based; design: dose 0.025 mg/kg
In short: as §2, with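 “Expression” for “Acquisition”, “a single acute” for “repeated”, “dose” for “dosing”, “naloxone in control and morphine-treated mice.” for “naloxone.”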

Mus musculus [9] = experiment: Effect on morphine-dependence in CD1 mouse assessed as decrease in naloxone-precipitated rearing at 0.025 mg/kg, ip administered chronically 15 mins prior to each morphine challenge relative to vehicle-treated control; format: functional, organism-based; design: dose 0.025 mg/kg; in short: as §2
Mus musculus [10] = experiment: Effect on morphine-dependence in CD1 mouse assessed as decrease in naloxone-precipitated rearing at 0.025 mg/kg, ip administered acutely 15 mins prior to naloxone challenge relative to vehicle-treated control; format: functional, organism-based; design: dose 0.025 mg/kg
In short: as §2, with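 “Expression” for “Acquisition”, “a single acute” for “repeated”, “dose” for “dosing”, “naloxone in control and morphine-treated mice.” for “naloxone.”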

Mus musculus [11] = experiment: Effect on morphine-dependence in CD1 mouse assessed as decrease in naloxone-precipitated forepaw tremors at 0.025 mg/kg, ip administered chronically 15 mins prior to each morphine challenge relative to vehicle-treated control; format: functional, organism-based; design: dose 0.025 mg/kg; in short: as §2
Mus musculus [12] = experiment: Effect on morphine-dependence in CD1 mouse assessed as decrease in naloxone-precipitated forepaw tremors at 0.025 mg/kg, ip administered acutely 15 mins prior to naloxone challenge relative to vehicle-treated control; format: functional, organism-based; design: dose 0.025 mg/kg
In short: as §2, with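 “Expression” for “Acquisition”, “a single acute” for “repeated”, “dose” for “dosing”, “naloxone in control and morphine-treated mice.” for “naloxone.”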

Mus musculus [13] = experiment: Effect on morphine-dependence in CD1 mouse assessed as decrease in naloxone-precipitated teeth chatter at 0.025 mg/kg, ip administered chronically 15 mins prior to each morphine challenge relative to vehicle-treated control; format: functional, organism-based; design: dose 0.025 mg/kg; in short: as §2
Mus musculus [14] = experiment: Effect on morphine-dependence in CD1 mouse assessed as decrease in naloxone-precipitated teeth chatter at 0.025 mg/kg, ip administered acutely 15 mins prior to naloxone challenge relative to vehicle-treated control; format: functional, organism-based; design: dose 0.025 mg/kg
In short: as §2, with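 “Expression” for “Acquisition”, “a single acute” for “repeated”, “dose” for “dosing”, “naloxone in control and morphine-treated mice.” for “naloxone.”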

Mus musculus [15] = experiment: Antidepressant activity in CD1 mouse assessed as decrease in immobility time at 0.025 mg/kg, ip administered 30 mins prior to coadministration with WAY100635 measured after 15 mins by forced swim test relative to vehicle-treated control; format: functional, organism-based; design: dose 0.025 mg/kg
In short: (§3)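 Forced swimming test in mice using 0.025 mg/kg ip test dose. It was combined with the 5-HT1A antagonist WAY 100635 (0.1 mg/kg, sc) or with the α2 antagonist yohimbine (1.250 mg/kg, ip). Each antagonist was also given alone. Immobility time is the read-out, given as means ± SEMs of 7–8 animals.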

Mus musculus [16] = experiment: Antidepressant activity in CD1 mouse assessed as decrease in immobility time at 0.025 mg/kg, ip administered 15 mins prior to coadministration with yohimbine measured after 15 mins by forced swim test relative to vehicle-treated control; format: functional, organism-based; design: dose 0.025 mg/kg; in short: as §3
[17] = target: T4, Alpha-2C adrenergic receptor (Homo sapiens, UniProt P18825); experiment: Displacement of [3H]RX821002 from human alpha2C adrenoceptor expressed in CHO cells after 30 mins by scintillation counting; format: cell-based; in short: as §1
T4 sequence (P18825 whole entry): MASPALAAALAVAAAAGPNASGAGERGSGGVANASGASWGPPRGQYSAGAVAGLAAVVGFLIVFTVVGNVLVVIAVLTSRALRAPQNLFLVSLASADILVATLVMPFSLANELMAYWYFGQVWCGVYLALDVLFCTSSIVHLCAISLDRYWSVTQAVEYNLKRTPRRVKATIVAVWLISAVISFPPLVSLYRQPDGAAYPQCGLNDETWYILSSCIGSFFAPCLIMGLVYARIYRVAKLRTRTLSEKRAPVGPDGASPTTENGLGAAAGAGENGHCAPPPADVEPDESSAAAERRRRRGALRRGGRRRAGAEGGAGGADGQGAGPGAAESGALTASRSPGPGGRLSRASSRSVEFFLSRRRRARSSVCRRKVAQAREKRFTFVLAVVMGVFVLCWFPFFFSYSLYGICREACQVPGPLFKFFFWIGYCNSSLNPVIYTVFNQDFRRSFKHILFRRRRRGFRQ

[18] = target: T4, Alpha-2C adrenergic receptor; experiment: Agonist activity at human alpha2C adrenoceptor expressed in CHO cells assessed as extracellular acidification measured after 4 mins by cytosensor microphysiometric analysis; format: functional, cell-based; in short: as §1
[19] = target: T5, Alpha-2C adrenergic receptor (Homo sapiens) (UniProt P18825); experiment: Agonist activity at human alpha2C adrenoceptor expressed in CHO cells assessed as extracellular acidification measured after 4 mins by cytosensor microphysiometric analysis relative to control; format: functional, cell-based; in short: as §1
T5 sequence (whole entry): T4 sequence (P18825 whole entry)

[20] = target: T6, 5-hydroxytryptamine receptor 1A (Homo sapiens) (UniProt P08908); settings: HeLa
T6 sequence (whole entry): T1 sequence (P08908 whole entry)

[21] = target: T7, Alpha-2B adrenergic receptor (Homo sapiens) (UniProt P18089); settings: CHO
T7 sequence (whole entry): T3 sequence (P18089 whole entry)

[22] = target: T8, Alpha-2A adrenergic receptor (Homo sapiens) (UniProt P08913); settings: CHO
T8 sequence (whole entry): T2 sequence (P08913 whole entry)

Mus musculus [23] = experiment: Antidepressant activity in CD1 mouse assessed as decrease in immobility time at 0.05 mg/kg, ip after 15 mins by forced swim test relative to vehicle-treated control; format: functional, organism-based; design: dose 0.05 mg/kg
In short: (§4)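 Mouse forced swimming test with immobility time as the read-out. Single ip doses were 0.012, 0.025, 0.05, 0.2 or 0.5 mg/kg, with fluoxetine 20 mg/kg ip as reference. Results are compared against vehicle-treated mice and given as means ± SEMs of 8–9 animals.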

Mus musculus [24] = experiment: Antidepressant activity in CD1 mouse assessed as decrease in immobility time at 0.025 mg/kg, ip after 15 mins by forced swim test relative to vehicle-treated control; format: functional, organism-based; design: dose 0.025 mg/kg; in short: as §4
Mus musculus [25] = experiment: Antidepressant activity in CD1 mouse assessed as decrease in immobility time at 0.2 mg/kg, ip after 15 mins by forced swim test relative to vehicle-treated control; format: functional, organism-based; design: dose 0.2 mg/kg; in short: as §4
Mus musculus [26] = experiment: Antidepressant activity in CD1 mouse assessed as decrease in immobility time at 0.012 mg/kg, ip after 15 mins by forced swim test relative to vehicle-treated control; format: functional, organism-based; design: dose 0.012 mg/kg; in short: as §4
Mus musculus [27] = experiment: Antidepressant activity in CD1 mouse assessed as decrease in immobility time at 0.5 mg/kg, ip after 15 mins by forced swim test relative to vehicle-treated control; format: functional, organism-based; design: dose 0.5 mg/kg; in short: as §4

Structure (SMILES): COC(=O)[C@@H]1[C@H]2C[C@H]3c4[nH]c5ccccc5c4CCN3C[C@@H]2CC[C@@H]1O
Activity (Mus musculus [1]): inactive | Activity (Mus musculus [2]): inactive

Ki [3]: 126 nM
Structure (SMILES): CC(Oc1c(Cl)cccc1Cl)C1=NCCN1 (stereo not given) [LOFEXIDINE]

Structure (SMILES): C[C@H](Oc1ccccc1CC1CC1)C1=NCCN1
Ki [3]: 5.75 nM | Ki [4]: 41.7 nM | Ki [5]: 407 nM | EC50 [6]: 1580 nM | Activity (Mus musculus [7]): Active | Activity (Mus musculus [8]): Active | Activity (Mus musculus [9]): Active | Activity (Mus musculus [10]): Active | Activity (Mus musculus [11]): Active | Activity (Mus musculus [12]): Active | Activity (Mus musculus [13]): Active | Activity (Mus musculus [14]): Active | Activity (Mus musculus [15]): inactive | Activity (Mus musculus [16]): inactive | Ki [17]: 275 nM | EC50 [18]: 2 nM | Intrinsic activity [19]: 0.85

Structure (SMILES): C=CCc1ccccc1O[C@H](C)C1=NCCN1
Ki [3]: > 10000 nM | Intrinsic activity [19]: 0.5 | pD2 [20]: < 5 | pEC50 [21]: inactive | pKb [22]: 7.4

Structure (SMILES): C=CCc1ccccc1OC(C)C1=NCCN1 (racemic) [ALLYPHENYLINE]
Ki [3]: 28.2 nM | Activity (Mus musculus [23]): Active | Activity (Mus musculus [24]): Active | Activity (Mus musculus [25]): Active | Activity (Mus musculus [26]): inactive | Activity (Mus musculus [27]): inactive | Intrinsic activity [19]: 0.9 | pD2 [20]: 6.86 | pEC50 [21]: inactive | pKb [22]: 7.4
